Key:
Rat [1] = test: concentration in plasma after dosing; settings: 6 h; dosed: Primidone; 80 mg/kg; oral; Male; F344
Rat [2] = test: concentration in plasma after dosing; settings: 1.5 h; dosed: Primidone; 130 mg/kg; oral; Female; F344
Rat [3] = test: concentration in plasma after dosing; settings: dosed: 2-Hydroxy-4-methoxybenzophenone, 100 mg/kg, oral, Male, F344
Rat [4] = test: concentration in plasma after dosing; settings: 0.25 h; dosed: 2-Hydroxy-4-methoxybenzophenone; 500 mg/kg; oral; Female; F344
Mouse [5] = test: concentration in plasma after dosing; settings: 2 h; dosed: 2-Hydroxy-4-methoxybenzophenone; 500 mg/kg; oral; Female; B6C3F1
Mouse [6] = test: concentration in plasma after dosing; settings: 10 min; dosed: 2-Hydroxy-4-methoxybenzophenone; 250 mg/kg; oral; Female; B6C3F1
Mouse [7] = test: concentration in plasma after dosing; settings: 10 min; dosed: 2-Hydroxy-4-methoxybenzophenone; 500 mg/kg; oral; Female; B6C3F1
Mouse [8] = test: concentration in plasma after dosing; settings: 3 h; dosed: 2-Hydroxy-4-methoxybenzophenone; 50 mg/kg; iv; Female; B6C3F1
Rat [9] = test: concentration in plasma after dosing; settings: dosed: 2-Hydroxy-4-methoxybenzophenone, 100 mg/kg, oral, Female, F344
Mouse [10] = test: concentration in plasma after dosing; settings: 10 min; dosed: 2-Hydroxy-4-methoxybenzophenone; 500 mg/kg; oral; Male; B6C3F1
Rat [11] = test: concentration in plasma after dosing; settings: dosed: Methyleugenol, 37 mg/kg, iv, Male, F344
Rat [12] = test: concentration in plasma after dosing; settings: dosed: Methyleugenol, 37 mg/kg, oral, Female, F344/N
Rat [13] = test: concentration in plasma after dosing; settings: dosed: Methyleugenol, 37 mg/kg, oral, Male, F344/N
Hamster = test: concentration in plasma after dosing; settings: dosed: 2,4-Dichlorophenoxyacetic acid, 2.0 mg/kg, oral, Male, Syrian Golden
Method in brief: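 Sampling and analytical methods are those of each source and frequently went unreported. The concentration-versus-time and amount-versus-time points were compiled from published in vivo toxicokinetic studies and two structured collections. Most were digitised from plot screenshots with WebPlotDigitizer, with others copied from tables, in the reported units.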

Rat [14] = test: concentration in brain after dosing; settings: 3 h; dosed: alpha-Thujone; 25 mg/kg; oral; Male; Harlan Sprague Dawley
Rat [15] = test: concentration in plasma after dosing; settings: 1.5 h; dosed: alpha-Thujone; 25 mg/kg; oral; Male; Harlan Sprague Dawley
Rat [16] = test: concentration in plasma after dosing; settings: 1.5 h; dosed: alpha-Thujone; 25 mg/kg; oral; Male; Harlan Sprague Dawley; remark: listed apart in the source
Rat [17] = test: concentration in plasma after dosing; settings: 10 min; dosed: alpha-Thujone; 25 mg/kg; oral; Male; Harlan Sprague Dawley
Rat [18] = test: concentration in brain after dosing; settings: 12 h; dosed: Perfluorohexane-1-sulphonic acid – potassium salt; 16 mg/kg; oral; Female; F344
Rat [19] = test: concentration in liver after dosing; settings: 528 h; dosed: Perfluorohexane-1-sulphonic acid – potassium salt; 16 mg/kg; oral; Female; F344
Rat [20] = test: concentration in brain after dosing; settings: 3 h; dosed: Perfluorohexane-1-sulphonic acid – potassium salt; 16 mg/kg; oral; Female; F344
Rat [21] = test: concentration in brain after dosing; settings: 6 h; dosed: Perfluorohexane-1-sulphonic acid – potassium salt; 16 mg/kg; oral; Female; F344
Rat [22] = test: concentration in liver after dosing; settings: 96 h; dosed: Perfluorohexane-1-sulphonic acid – potassium salt; 16 mg/kg; oral; Female; Harlan Sprague Dawley
Rat [23] = test: concentration in kidney after dosing; settings: 192 h; dosed: Perfluorohexane-1-sulphonic acid – potassium salt; 16 mg/kg; oral; Female; Harlan Sprague Dawley
Rat [24] = test: concentration in kidney after dosing; settings: 1200 h; dosed: Perfluorohexane-1-sulphonic acid – potassium salt; 16 mg/kg; oral; Male; Harlan Sprague Dawley
Rat [25] = test: concentration in kidney after dosing; settings: dosed: Perfluorohexane-1-sulphonic acid – potassium salt, 16 mg/kg, oral
Rat [26] = test: concentration in kidney after dosing; settings: 528 h; dosed: Perfluorohexane-1-sulphonic acid – potassium salt; 16 mg/kg; oral; Female; F344
Rat [27] = test: concentration in plasma after dosing; settings: 2 h; dosed: Pyridine; 5 mg/kg; oral; Male; F344
Rat [28] = test: concentration in plasma after dosing; settings: 0.25 h; dosed: Pyridine; 10 mg/kg; iv; Male; F344
Rat [29] = test: concentration in plasma after dosing; settings: 40 h; dosed: Pyridine; 100 mg/kg; oral; Male; F344
Rat [30] = test: concentration in plasma after dosing; settings: dosed: Pyridine, 5 mg/kg, oral, Male, F344
Rat [31] = test: concentration in plasma after dosing; settings: 2 h; dosed: Pyridine; 5 mg/kg; oral; Male; F344; remark: listed apart in the source
Rat [32] = test: concentration in plasma after dosing; settings: dosed: Pyridine, 5 mg/kg, oral, Male, F344; remark: listed apart in the source

CCC1(c2ccccc2)C(=O)NCNC1=O [Primidone]
Settings	concentration in plasma [ng/mL]
Rat [1]	13000
Rat [2]	68100

O=C(c1ccccc1)c1ccc(O)cc1O [2,4-Dihydroxybenzophenone]
concentration in plasma [ng/mL]
Settings	Rat [3]	Rat [9]
0.25 h	91	165
4 h	43.8	105

Settings	concentration in plasma [ng/mL]
Mouse [5]	104
Mouse [6]	1290
Mouse [7]	4230
Mouse [8]	57.7
Mouse [10]	1690
Rat [4]	1540

C=CCc1ccc(OC)c(OC)c1 [Methyleugenol]
Settings	concentration in plasma [ng/mL]
Rat [11], 0.25 h	9380
Rat [11], 1.5 h	670
Rat [12], 6 h	8.85
Rat [12], 10 min	254
Rat [13], 5 h	7.02
Rat [13], 20 min	53.8

O=C(O)COc1ccc(Cl)cc1Cl [2,4-Dichlorophenoxyacetic acid]
Hamster
Settings	concentration in plasma [ng/mL]
2.5 h	200
5 min	2770
10 min	10300

CC(C)[C@]12CC(=O)[C@H](C)[C@H]1C2 [alpha-Thujone]
Settings	concentration in brain [ng/g]	concentration in plasma [ng/mL]
Rat [14]	176	–
Rat [15]	–	240
Rat [16]	–	130
Rat [17]	–	872

O=S(=O)([O-])C(F)(F)C(F)(F)C(F)(F)C(F)(F)C(F)(F)C(F)(F)F.[K+] [Perfluorohexane-1-sulphonic acid – potassium salt]
Settings	concentration in brain [ng/g]	concentration in kidney [ng/g]	concentration in liver [ng/g]
Rat [18]	1770	–	–
Rat [19]	–	–	20900
Rat [20]	1090	–	–
Rat [21]	1520	–	–
Rat [22]	–	–	10200
Rat [23]	–	1560	–
Rat [24]	–	4040	–
Rat [26]	–	10000	–

concentration in kidney [ng/g], Rat [25]
Settings	3 h	6 h	12 h	24 h	48 h	96 h	192 h	528 h	1200 h
Female, F344	29100	37500	41400	38500	–	–	16300	12700	–
Female, Harlan Sprague Dawley	29000	39200	26200	17200	7840	5860	2010	–	–
Male, Harlan Sprague Dawley	–	–	–	–	–	–	–	–	5590

c1ccncc1 [Pyridine]
Settings	concentration in plasma [ng/mL]
Rat [27]	2730
Rat [28]	4510
Rat [29]	20000
Rat [31]	2710

concentration in plasma [ng/mL]
Settings	1 h	4 h	5 min	8 h
Rat [30]	2530	–	–	1390
Rat [32]	–	2550	2490	–

From EPA's CvTdb concentration-time database
